# Results gathered from unrelated publications.
# Protocols differ between the studies behind these lines.
Structure (SMILES),target or system,test,test system,setting,measurement,result
Cc1noc2c1-c1ccccc1C(c1ccc(Cl)cc1)=N[C@H]2CC(N)=O,MB002,cell growth or viability,,7 days,IC50,53.9 nM
CC1=C(C(=O)Nc2ccc3[nH]ncc3c2)C(c2ccc(F)cc2)NC(c2ccc(C(F)(F)F)nc2)=N1 (stereo not drawn),Trypanosoma brucei,parasite growth,,,EC50,5010 nM
CN1CCN(CCOc2cc(OC3CCOCC3)c3c(Nc4c(Cl)ccc5c4OCO5)ncnc3c2)CC1,MB002,cell growth or viability,,7 days,IC50,> 10000 nM
COc1cc(Nc2ncc3c(C)nc(-c4cccc(C(F)(F)F)c4)n3n2)cc(OC)c1OC,Trypanosoma brucei,parasite growth,,,EC50,158 nM
C[C@@H]1[C@H](O)[C@@H](C)/C=C/C=C/C=C/C=C/C=C/C=C/C=C/[C@H](O[C@@H]2O[C@H](C)[C@@H](O)[C@H](N)[C@@H]2O)C[C@@H]2O[C@](O)(C[C@@H](O)C[C@@H](O)[C@H](O)CC[C@@H](O)C[C@@H](O)CC(=O)O[C@H]1C)C[C@H](O)[C@H]2C(=O)O,Candida albicans,microbial growth,ATCC90028,,IC50,0.25 µg/mL
CO[C@H]1C[C@@H]2CC[C@@H](C)[C@@](O)(O2)C(=O)C(=O)N2CCCC[C@H]2C(=O)O[C@H]([C@H](C)C[C@@H]2CC[C@@H](O)[C@H](OC)C2)CC(=O)[C@H](C)/C=C(\C)[C@@H](O)[C@@H](OC)C(=O)[C@H](C)C[C@H](C)/C=C/C=C/C=C/1C,HD-MB03,cell growth or viability,,7 days,IC50,> 10000 nM
NC(=O)c1cccc(-n2c(/C=C/c3ccc(F)cc3)nc3ccncc3c2=O)c1,Enterococcus faecium,"microbial growth, broth dilution",NCTC7171,,MIC,> 128 µg/mL
Nc1nonc1-c1nc2cnccc2n1C1CCCCC1,Trypanosoma brucei,parasite growth,,,EC50,1260 nM
CC1(C)CCC(c2ccc(Cl)cc2)=C(CN2CCN(c3ccc(C(=O)NS(=O)(=O)c4ccc(N[C@H](CCN5CCOCC5)CSc5ccccc5)c(S(=O)(=O)C(F)(F)F)c4)cc3)CC2)C1,MB002,cell growth or viability,,7 days,IC50,4.4 nM
N#Cc1ccc(/C=C/c2nc3ccncc3c(=O)n2-c2cccc(C(N)=O)c2)cc1,Enterococcus faecium,"microbial growth, broth dilution",NCTC7171,,MIC,> 128 µg/mL
O=C(O)c1cn(C2CC2)c2cc(N3CCNCC3)c(F)cc2c1=O,Mycobacterium intracellulare,"microbial growth, resazurin",ATCC23068,,IC50,0.48 µg/mL
CC(=O)Nc1cccc(-n2c(=O)n(C3CC3)c(=O)c3c(Nc4ccc(I)cc4F)n(C)c(=O)c(C)c32)c1,Calu-6,"cell growth or viability, resazurin",,"390 pM, 72 h",viability,89.4%
